Source: PubChem
DYRK1A inh: rat Dyrk1A kinase inhibitors, primary screen, biochemical, single point, plate reader. inhibition, % at 12.5 µM. Dual specificity tyrosine-phosphorylation-regulated kinase 1A (Rattus norvegicus), Q63470. ADP-Glo luminescence, NFATc1 peptide. AID 504441, 2011. 310,000 compounds, 0.43% hits; in the data active means inhibition above about 50%;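 further: plate controls were vehicle with enzyme for no effect and no enzyme for full effect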
Rtt109 Vps75: inhibitors of C. albicans Rtt109/Vps75 HAT, primary screen, biochemical, ThioGlo CoA-SH fluorescence, plate reader; Histone acetyltransferase RTT109 (Candida albicans (strain SC5314 / ATCC MYA-2876)), …; 330,000 compounds, 0.16% hits; purified Rtt109/Vps75, 4 h; inhibition, % at 34.9 µM;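 active means inhibition of at least 50% in every replicate; inconclusive means best replicate reaches 50% inhibition but some replicates fall short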
Target sequence (Q5AAJ8 whole entry, looked up): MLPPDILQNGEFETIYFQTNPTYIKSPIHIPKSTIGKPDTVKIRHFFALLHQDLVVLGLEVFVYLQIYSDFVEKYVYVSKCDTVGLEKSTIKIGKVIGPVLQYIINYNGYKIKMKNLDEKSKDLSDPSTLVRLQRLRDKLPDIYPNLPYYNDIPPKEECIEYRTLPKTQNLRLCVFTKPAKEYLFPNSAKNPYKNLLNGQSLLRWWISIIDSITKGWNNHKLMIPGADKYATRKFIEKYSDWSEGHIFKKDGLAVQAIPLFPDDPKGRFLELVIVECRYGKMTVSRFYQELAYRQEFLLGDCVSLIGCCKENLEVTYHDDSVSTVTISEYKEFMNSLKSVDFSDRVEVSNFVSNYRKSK
CDK5 inh: inhibitors of human CDK5/p35 kinase, primary screen, biochemical, single concentration; Cyclin-dependent kinase 5 (Homo sapiens) + Cyclin-dependent kinase 5 activator 1 (Homo …; Recombinant CDK5/p35, ADP-Glo luminescence, 60 min; inhibition, % at 10 µM; 330,000 compounds, 0.01% hits;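 active means highest replicate inhibition of at least 50% and at least 75% of replicates reaching 50%; inconclusive means only one of the two criteria met; inactive means both criteria failed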;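 further: plate controls were DMSO neutral control for no effect and GW8510 at 10 µM for full effect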
CAL PDZ FP-1: untagged CAL PDZ binding inhibitors, primary screen, biochemical, fluorescence polarization, HTS; inhibition, % at 24.9 µM; 300,000 compounds, 0.92% hits; purified CAL PDZ, TMR-peptide fluorescence polarization, 1 h; AID 602252, 2012; Golgi-associated PDZ and coiled-coil motif-containing protein (Homo sapiens), Q9HD26;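 active means mean inhibition of at least 30% with at least half of replicates also reaching 30%; inconclusive means no clear call, values can overlap the other calls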;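 further: 0% = DMSO neutral control and 100% = excess unlabeled competitor peptide PRC23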
dFosB activator: activators of delta FosB homodimer, primary screen, biochemical, fluorescence polarization, TAMRA-CDK5 oligo, single point | purified delta FosB; percent of positive-control signal above neutral wells | Protein FosB (Mus musculus), P13346 | activation, % at 25 µM | 340,000 compounds, 0.99% hits;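 active means mean activation above about 17%, with every replicate also reaching it, limit read from the data, passing the limit was not always enough; inconclusive means only one of the two conditions met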
Target sequence (P13346 whole entry, looked up): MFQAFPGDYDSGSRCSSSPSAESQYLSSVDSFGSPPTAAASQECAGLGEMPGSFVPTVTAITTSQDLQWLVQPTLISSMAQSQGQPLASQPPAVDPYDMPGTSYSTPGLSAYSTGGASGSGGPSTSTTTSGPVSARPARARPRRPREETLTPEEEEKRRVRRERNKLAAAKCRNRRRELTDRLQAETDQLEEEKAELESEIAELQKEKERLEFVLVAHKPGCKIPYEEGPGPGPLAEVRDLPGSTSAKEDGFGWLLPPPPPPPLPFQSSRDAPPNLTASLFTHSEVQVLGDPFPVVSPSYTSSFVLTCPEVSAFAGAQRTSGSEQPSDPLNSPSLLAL
CAL PDZ FP-2: CAL PDZ peptide-binding inhibitors, primary screen, biochemical, fluorescence polarization, Cer-tagged CAL PDZ, HTS | Golgi-associated PDZ and coiled-coil motif-containing protein (Homo sapiens), Q9HD26 | purified CAL PDZ, TMR-peptide fluorescence polarization, 1 h | inhibition, % at 20 µM | 330,000 compounds, 0.02% hits | AID 504414, 2011;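 active means highest replicate inhibition of at least 40%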;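 further: plate controls were DMSO neutral control wells for no effect and unlabeled competitor peptide control wells for full effect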
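Material – purified CerCALP PDZ construct · Detection – FP readout, S and P plane fluorescence · Measure – percent inhibition from loss of millipolarization · Controls – unlabelled peptide for full inhibition, DMSO wells as neutral · Probe or stimulus – TMR-labelled reporter peptide T*-PRC34 bound in PDZ groove · Times – 1 h at RT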
The depositor's hits bear a star; ? = inconclusive; . = no result shown; + = active, no number. This is a sample that favours compounds with a hit; in the whole collection about 2.2% have one here.

SMILES	DYRK1A inh	Rtt109 Vps75	CDK5 inh	CAL PDZ FP-1	dFosB activator	CAL PDZ FP-2
CCOc1ccc(NC(=O)CCNC(=O)c2ccco2)cc1	0.0	-5.4	0.5	56.5*	-4.9	0.5
Cc1ccc(-c2cc(C(=O)Nc3ccncc3)c3ccccc3n2)cc1	7.8	-0.9	0.2	31.7*	-10.5	-3.5
Cc1ccc(NC(=O)c2cc(N3C(=O)C=CC3=O)ccc2N2CCOCC2)cc1	-6.2	+	11.9	-5.2	-16.0	3.6
CN(C(=O)CSc1cn(CC(=O)N2CCOCC2)c2ccccc12)c1ccccc1	-6.3	-6.4	-0.7	34.7*	-9.2	-0.7
Cc1ccc(CNc2ncnc3[nH]ncc23)cc1	16.4	0.2	0.6	62.2*	-6.2	5.3
O=C1NC(=O)/C(=C\c2cn(Cc3ccccc3F)c3ccccc23)N1	-0.5	0.8	-1.9	59.1*	1.4	-0.2
O=C(N/N=C/c1ccc(OC(=O)c2ccco2)cc1)c1ccncc1	-2.1	2.2	0.6	-3.0	-0.9	17.2
O=C1NC(=S)S/C1=C\c1ccc(SCc2ccco2)o1	72.5*	3.9	-0.5	-2.5	-15.2	-1.0
COc1ccc2c(CC(=O)OCC(=O)Nc3cccc(C)c3)coc2c1	-0.6	-3.3	0.4	0.3	-10.2	0.0
CC(C)(C)NC(=O)COC(=O)CCC(=O)c1ccc(Cl)cc1	2.5	-0.7	-0.1	3.0	-7.7	-1.3
COC(=O)C1CSC(c2ccc(Cl)cc2)N1C(=O)c1ccccc1 (stereo not given)	-3.4	-16.7	-1.3	.	-6.3	-0.9
CC1CN(C(=O)/C=C/c2ccc(SC(F)F)cc2)CC(C)O1 (stereo not given)	-2.4	-1.9	-0.7	-2.8	2.8	-1.2
O=S(=O)(c1ccc2c(c1)OCCO2)N(Cc1ccc(F)cc1)Cc1nnc(-c2cccs2)o1	-5.9	0.2	-0.8	42.9*	-10.8	-2.0
Cc1nn(-c2cccc(Cl)c2)c2nc(C(F)(F)F)[nH]c(=O)c12	3.7	-1.0	-0.2	43.2*	2.7	-2.1
COc1ccc(C)cc1NC(=O)c1ccc(NS(=O)(=O)c2cccs2)cc1	5.7	10.6	2.9	-7.7	-4.1	-2.5
O=C(Nc1ccccc1C(=O)O)c1cccc(N2C(=O)c3ccccc3C2=O)c1	-2.7	-5.9	-0.1	51.4*	-3.5	-1.8
Clc1ccc(-c2nsc(N3CCOCC3)n2)c(Cl)c1	2.2	8.3	1.4	62.3*	-0.8	-0.8
COc1ccc2oc(C(=O)OCC(=O)NCCc3ccccc3)c(C)c2c1	2.5	-10.3	0.6	2.2	5.6	-1.5
O=C(CN1CCN(S(=O)(=O)c2cccc(Cl)c2)CC1)NCC1(N2CCOCC2)CCCCC1	.	-7.3	-3.0	-1.8	-7.3	-0.4
COc1ccc(OC)c(NC(=O)NNC(=O)CCCOc2ccc(Cl)cc2C)c1	0.4	19.3	-3.1	47.8*	-11.7	-0.5
Cc1cc(=O)[nH]c(NN=Cc2c(Cl)cccc2Cl)n1	1.7	-5.7	-4.6	-4.6	-13.4	-2.6
O=[N+]([O-])c1cccc(/C=N/Nc2nc(NCc3ccccc3)nc(N3CCOCC3)n2)c1O	-6.6	14.0	4.0	4.0	-4.3	2.0
COc1ccc(CC(C)NCC(O)c2ccc(O)c(NC=O)c2)cc1 (stereo not given)	0.1	-6.5	-1.0	-3.0	6.6	0.6
CC(C)C(NC(=O)c1cccs1)C(=O)NC1=NCCS1 (stereo not given)	1.2	-13.4	-2.2	8.8	8.7	-0.7
CN(Cc1ccon1)Cc1cn(C)nc1-c1cccc(Cl)c1	0.0	-8.6	-3.1	-1.6	-5.7	0.5
SMILES	DYRK1A inh	Rtt109 Vps75	CDK5 inh	CAL PDZ FP-1	dFosB activator	CAL PDZ FP-2
CC(=O)N(CCC(Cc1ccccc1)c1ccco1)Cc1ccco1 (stereo not given)	-1.0	53.0*	-4.7	2.4	-13.7	0.4
Cc1ccc(-c2nnc(NCc3nc4ccccc4[nH]3)c3ccccc23)cc1S(=O)(=O)N1CCCCC1	0.4	-4.3	-1.9	.	79.5*	-2.0
Cc1csc(NC(=O)[C@@H]2CCCN2C(=O)c2cccs2)n1	18.2	-30.1	-1.1	1.1	3.9	2.9
Cc1cc(C(=O)COC(=O)c2ccc(Cl)c(S(N)(=O)=O)c2)c(C)n1C1CC1	-1.5	1.2	0.9	40.6*	-8.4	-1.0
COc1ccc(-n2cnc3scc(-c4ccccc4)c3c2=O)cc1	3.6	-3.0	0.4	-6.5	-17.3	-2.8
CC(=O)Cc1nsc(NC(=O)c2ccc(COc3ccccc3C)o2)n1	-5.7	-11.4	0.0	-4.1	-5.2	-1.4
Cc1nonc1C(=O)N/N=C/c1cccc(O)c1	16.0	-6.3	0.7	-1.2	-0.9	0.7
COc1ccc(C)cc1Nc1nc(N)c2cc(OC)c(OC)cc2n1	-0.3	1.8	-0.6	-2.9	48.2*	0.1
O=S(=O)(c1ccccc1)N1CCN=C1SCc1ccc(Cl)cc1	-3.0	3.8	0.0	44.4*	-13.9	-0.5
Cc1ccc(S(=O)(=O)NCCC(=O)NC(C)CCc2ccccc2)cc1 (stereo not given)	-5.3	4.6	1.8	70.9*	-4.3	-0.4
COc1ccc(CC(=O)NNC(=O)c2cc(Cl)ccc2OC)cc1	0.9	7.6	1.1	-8.0	-5.0	-0.6
CC(=O)Nc1ccccc1-c1nc2ccccc2nc1OCC(=O)c1ccc(Br)cc1	-2.9	2.5	-2.1	-6.6	11.5	.
CCOc1ccc(S(=O)(=O)NCCC(=O)Nc2ccncc2)cc1	.	-4.8	-8.4	.	-1.7	-0.4
Cc1nn(CC(=O)NCCc2ccccc2)c(=O)c2cccn12	-7.8	-8.8	1.4	46.2*	-6.6	-2.7
O=C(c1cccc(Cl)c1)N1CCCC(C(=O)N2CCN(c3ccccc3)CC2)C1 (stereo not given)	5.0	-0.1	1.1	-4.2	-10.5	-1.1
CC(=O)c1cccc(NC(=O)c2cc(=O)c3ccccc3o2)c1	0.0	-4.0	0.0	50.0*	-2.5	-0.6
O=C(NCC1CCCO1)C(c1ccncc1)N(Cc1cccs1)C(=O)CN1C(=O)c2ccccc2S1(=O)=O (stereo not given)	-1.0	4.0	1.3	6.8	-7.3	0.1
